Measurements of several laboratories.
Lines come from different studies, so protocols differ. Values after ≈ are worked out from the molar mass of the structure shown.

| SMILES | organism | assay | system | conditions | endpoint | result |
| --- | --- | --- | --- | --- | --- | --- |
| C/C(=N/NC(=O)c1cn(-c2ccccc2)nc1-c1ccc(C)cc1)c1c(O)cc(C)oc1=O | Bacillus subtilis | microbial growth | – | – | MIC | 50 µg/mL (≈ 113 µM) |
| C#CCOC(=O)ON=C1C=CC(=C(C#N)c2ccccc2)C=C1 | Nakaseomyces glabratus | microbial killing, broth dilution | ATCC15126 | 48 h | MFC | 16 µg/mL (≈ 52.6 µM) |
| C/C(=N/NC(=O)c1cn(-c2ccccc2)nc1-c1ccc(F)cc1)c1c(O)cc(C)oc1=O | Bacillus subtilis | microbial growth | – | – | MIC | 70 µg/mL (≈ 157 µM) |
| CC(=O)ON=C1C=CC(=C(C#N)c2ccccc2)C=C1 | Nakaseomyces glabratus | microbial growth, broth dilution | ATCC15126 | 48 h | MIC | 16 µg/mL (≈ 60.5 µM) |
| CC1(C)S[C@@H]2[C@H](NC(=O)[C@H](N)c3ccccc3)C(=O)N2[C@H]1C(=O)O | Bacillus subtilis | microbial growth | – | – | MIC | 2 µg/mL (≈ 5.72 µM) |
| CNC(C)C1CCC(N)C(OC2C(N)CC(N)C(OC3OCC(C)(O)C(NC)C3O)C2O)O1 (stereo not drawn) | Bacillus subtilis | microbial growth, broth dilution | – | – | MIC | 1 µg/mL (≈ 2.09 µM) |
| OC(Cn1cncn1)(Cn1cncn1)c1ccc(F)cc1F | Cryptococcus neoformans | microbial growth, broth dilution | H99 | 48 h | MIC | 8 µg/mL (≈ 26.1 µM) |
| O=C(Nc1cccc(Br)c1)c1ccc(COC(Cn2ccnc2)c2ccc(Cl)cc2Cl)cc1 (stereo not drawn) | Nakaseomyces glabratus | microbial growth, broth dilution | – | – | MIC80 | 0.125 µg/mL (≈ 0.229 µM) |
| O=C(O)c1cn(C2CC2)c2cc(N3CCNCC3)c(F)cc2c1=O | Bacillus subtilis | microbial growth, well diffusion | ATCC6051 | 100 µg/mL | inhibition zone | 30 mm |
| O=C(Nc1ccc(Br)cc1)c1ccc(COC(Cn2ccnc2)c2ccc(Cl)cc2Cl)cc1 (stereo not drawn) | Nakaseomyces glabratus | microbial growth, broth dilution | – | – | MIC80 | 0.125 µg/mL (≈ 0.229 µM) |
| C#CCON=C1C=CC(=C(C#N)c2ccccc2)C=C1 | Nakaseomyces glabratus | microbial killing, broth dilution | ATCC15126 | 48 h | MFC | 32 µg/mL (≈ 123 µM) |
| O=C(Nc1ccc2[nH]ccc2c1)c1ccc(COC(Cn2ccnc2)c2ccc(Cl)cc2Cl)cc1 (stereo not drawn) | Nakaseomyces glabratus | microbial growth, broth dilution | – | – | MIC80 | 128 µg/mL (≈ 253 µM) |
| C=CC(=O)ON=C1C=CC(=C(C#N)c2ccccc2)C=C1 | Nakaseomyces glabratus | microbial growth, broth dilution | ATCC15126 | 48 h | MIC | 16 µg/mL (≈ 57.9 µM) |
| C[C@@H]1[C@H](O)[C@@H](C)/C=C/C=C/C=C/C=C/C=C/C=C/C=C/[C@H](O[C@@H]2O[C@H](C)[C@@H](O)[C@H](N)[C@@H]2O)C[C@@H]2O[C@](O)(C[C@@H](O)C[C@@H](O)[C@H](O)CC[C@@H](O)C[C@@H](O)CC(=O)O[C@H]1C)C[C@H](O)[C@H]2C(=O)O | Cryptococcus neoformans | microbial growth, broth dilution | – | 72 h | MIC | 0.25 µg/mL (≈ 0.271 µM) |
| O=C(Nc1ccc(F)cc1F)c1ccc(COC(Cn2ccnc2)c2ccc(Cl)cc2Cl)cc1 (stereo not drawn) | Nakaseomyces glabratus | microbial growth, broth dilution | – | – | MIC80 | 0.03 µg/mL (≈ 0.0597 µM) |
